EBI2 antag: blocks human EBI2 receptor beta-arrestin signaling. inhibition, % at 5 µM. 360,000 compounds, 0.81% hits. EBI2 beta-arrestin recruitment, luminescence, 7a,25-OHC stimulated; in the data active = inhibition above about 38%;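 also: enzyme fragment complementation signal reports receptor beta-arrestin coupling in cells; 0% = agonist plus DMSO wells and 100% = wells without agonist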
TAG inh: triacylglycerol accumulation inhibition; H9c2 cells, Nile Red lipid (TAG) fluorescence; cells loaded with 200 µM oleic acid; inhibition, % at 12.5 µM; 230,000 compounds, 0.66% hits; AID 651582;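 active = pattern-corrected inhibition of lipid staining of at least 50% with the nuclear-stain viability signal not falling by more than 50%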;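 also: 0% = DMSO wells and 100% = triacsin C control wells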
APJ agonist: APJ receptor agonism; P35414; CHO-K1 APJ PathHunter beta-arrestin, luminescence; 0% DMSO wells, 100% apelin; activation, % at 20 µM; 330,000 compounds, 0.11% hits; AID 2520;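 active = activation more than six SD over the plate average, tested at 20 µM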;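 also: 0% = DMSO alone and 100% = apelin-13 at 10 nM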
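Test system: CHO-K1 APJ beta-arrestin complementation cell line | Compound: Single test compound dose, 20 µM final, 1% DMSO | Incubation: Compound 90 min 25 °C, reagent 1 h | Measured by: beta-gal luminescence | Read-out basis: APJ–arrestin association signal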
CCR6 antagonist: CCR6 (human) receptor antagonism. P51684. CHO-K1 CCR6 PathHunter beta-arrestin, luminescence, CCL20-stimulated. inhibition, % at 20 µM. 340,000 compounds, 0.49% hits;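 active = compounds whose inhibition of the agonist-driven luminescence signal at 20 µM reaches about 50%, limit read from the data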;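 also: cells stimulated with CCL20 at 14 nM final; plate controls were DMSO with CCL20 for no effect and DMSO without agonist for full effect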
APJ antagonist: blocks the human apelin receptor APJ; 330,000 compounds, 0.32% hits; P35414; inhibition, % at 20 µM; AID 2521; CHO-K1 APJ beta-arrestin complementation, luminescence;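 active = inhibition above about 40% at 20 µM, limit read from the data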;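 also: cells challenged with 10 nM apelin-13 agonist together with compound; plate controls were apelin-13 plus DMSO wells for no effect and DMSO wells lacking apelin-13 for full effect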
CXCR6 inh: blocks human CXCR6 beta-arrestin recruitment; inhibition, % at 20 µM; 360,000 compounds, 0.36% hits; CHO-K1 PathHunter CXCR6 beta-arrestin, luminescence; in the data active = inhibition above about 34%, passing the limit was not always enough;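 also: antagonist mode with CXCL16 agonist at 10 nM final; 0% = 10 nM CXCL16 with DMSO and 100% = unstimulated wells without agonist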
Target sequence (O00574 whole entry, looked up): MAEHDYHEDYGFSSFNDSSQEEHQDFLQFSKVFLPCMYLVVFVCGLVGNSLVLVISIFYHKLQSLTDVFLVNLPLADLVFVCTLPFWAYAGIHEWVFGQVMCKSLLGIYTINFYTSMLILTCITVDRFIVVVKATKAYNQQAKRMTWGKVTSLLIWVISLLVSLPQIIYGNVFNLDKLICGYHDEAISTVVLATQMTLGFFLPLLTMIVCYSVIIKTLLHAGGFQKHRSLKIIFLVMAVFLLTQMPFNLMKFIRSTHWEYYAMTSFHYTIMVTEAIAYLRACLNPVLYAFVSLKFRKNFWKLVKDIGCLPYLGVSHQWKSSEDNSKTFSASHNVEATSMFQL
EBI2 conf: EBI2 (human) antagonism, single concentration confirmation | shares compounds with EBI2 antag | EBI2 beta-arrestin luminescence, 7a,25-OHC antagonism | inhibition, % at 5 µM | 2,400 compounds, 29% hits;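 active = inhibition of at least 50%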
EBI2 ag: counter-screen for EBI2 antagonists: EBI2 agonist activity; shares compounds with EBI2 antag; EBI2-expressing cells, agonist mode, luminescence, 60 min; 0% vehicle, 100% 7α,25-dihydroxycholesterol control; activation, % at 5 µM; 2,400 tested, under 10 active; AID 652000;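 active = activation of at least 50%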
bGal counter: beta-galactosidase inhibition counter-screen; shares compounds with EBI2 antag; purified beta-galactosidase, luminescent Galacton Star, 15 min; inhibition, % at 5 µM; 2,400 compounds, 1% hits;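 active = replicate-average signal at least 3 plate SD below neutral wells, shown as high inhibition, flagging enzyme-inhibiting false positives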;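 also: 0% = DMSO wells with enzyme and 100% = wells lacking enzyme; higher means stronger loss of beta-gal luminescence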
* marks the source's active call; other numbers are inactive results; · = not tested or not shown; ! = not confirmed by another sample. Most compounds without a hit are left out; they make up all but 1.9% or so of the library.

SMILES	EBI2 antag	TAG inh	APJ agonist	CCR6 antagonist	APJ antagonist	CXCR6 inh	EBI2 conf	EBI2 ag	bGal counter
COc1ccc(-c2ccc(-c3nc4ccc(C)cn4c3NC3CCCCC3)cc2OC)cc1	72*	25	9	26	-11	16	65*!	0	-11
COc1ccc(OCC(=O)N(C)CC2COc3ccccc3O2)cc1 (centres undefined)	46*	22	-1	8	11	4	24	-1	-5
Cn1c(=O)c2cc(NC(=O)Cc3ccccc3F)ccc2n1-c1ccc(C(C)(C)C)cc1	17	22	·	·	·	2	·	·	·
CCOC(=O)N1CCN(C(=O)c2ccc3ccccc3c2)CC1	68*	1	0	15	-2	-3	31	-1	-10
COCCOC(=O)c1c(NC(=O)CN2CCc3ccccc32)sc(C(N)=O)c1C	70*	-7	0	5	4	-8	22	-1	-11
Cc1cc2ncn(C(=O)c3ccc(F)cc3)c2cc1C	-7	·	-1	14	15	0	·	·	·
Cc1cccc(Oc2ncnc3oc(-c4ccccc4)cc23)c1C	67*	-6	-1	-7	-1	-9	47	1	9
COc1ccc(C(=O)C2CCN(C(=S)NCC3CCCO3)CC2)cc1 (centres undefined)	61*	22	-1	7	5	-7	26	1	5
O=C(c1cc2cc(Cl)ccc2[nH]1)N1CCN(Cc2ccc3c(c2)OCO3)CC1	95*	·	8	7	-20	-25	85*	-1	-17
O=C(NCCc1c[nH]c2ccccc12)c1cccc(S(=O)(=O)Nc2ccccc2Cl)c1	7	·	2	-18	-16	-3	·	·	·
O=C(C1CCCCC1)N1CCCn2c1nc1ccccc12	2	·	-3	-3	4	-23	·	·	·
Cc1ccc(C)c(S(=O)(=O)/N=C2\C=C(NS(=O)(=O)c3ccccc3)C(=O)c3ccccc32)c1	9	·	-3	45	37	34	·	·	·
CCc1ccc(OCC(=O)Nc2ccc(S(=O)(=O)Nc3ccccn3)cc2)cc1	61*	·	-2	10	10	-7	29	-1	11
O=C(NC(=S)N1CCCCC1CO)c1cc(Br)ccc1Cl (centres undefined)	-6	-7	-7	29	25	12	·	·	·
COc1ccc(OCC(=O)N(C)Cc2ccccc2)cc1	63*	-1	-3	12	-2	5	56*	0	-7
O=C1C=C(c2ccc(OC(F)(F)F)cc2)C[C@@H](c2ccc(Cl)cc2)C1	65*	23	-4	19	12	-2	36	-1	-12
COc1ccccc1CNC(=O)CN1C(=O)NC(c2ccccc2)(c2ccccc2)C1=O	17	5	-3	8	6	-1	·	·	·
CC1(c2nnc(-c3ccc(Cl)cc3)o2)CC(c2c(Cl)cccc2Cl)=NO1 (centres undefined)	52*	8	-6	7	8	-14	60*	0	-18
CCOc1ccccc1N1CCN(C(=O)c2cc3ccccc3cc2OC)CC1	57*	26	-5	2	18	6	31	1	9
N/C(Cc1ccc(Cl)cc1)=N\OC(=O)c1ccc2ccccc2c1	48*	-27	16	-6	-34	-8	16	2	6
CC1=C(C(=O)N2CCCCCC2)CC(CC(=O)NCC2CCCCC2)C(=O)N1CCCN1CCCC1=O (centres undefined)	-3	·	·	·	·	8	·	·	·
CC(C)C[C@H](N)c1nnc(SCC(=O)Nc2ccc(Br)cc2)o1	4	·	0	5	10	-1	·	·	·
O=S(=O)(c1ccccc1)N1CCN(CC(O)COc2ccc3c(c2)CCC3)CC1 (centres undefined)	83*	·	1	-2	10	-1	69*	2	-4
COc1ccc(C(C)=O)cc1CSc1nc2ccccc2c(=O)n1-c1ccccc1C	44*	·	4	2	1	12	23	1	7
CCOC(=O)c1c(NC(=O)CN2CCCc3ccccc32)sc(C(C)=O)c1C	-2	·	-3	-29	-5	-14	·	·	·
SMILES	EBI2 antag	TAG inh	APJ agonist	CCR6 antagonist	APJ antagonist	CXCR6 inh	EBI2 conf	EBI2 ag	bGal counter
O=C(O)CC1S/C(=N/N=C/c2ccc(-c3ccc(Cl)cc3[N+](=O)[O-])o2)NC1=O (centres undefined)	6	-30	3	3	-15	4	·	·	·
Cc1ccccc1CN(c1ccc(C(=O)Nc2ccccc2C(=O)NCc2ccco2)cc1)S(C)(=O)=O	58*	·	-1	7	-1	-1	13	-1	-16
CCOc1c(OC(C)=O)ccc(/C=C2\N=C(SCC)SC2=O)c1[N+](=O)[O-]	-4	-10	-4	39	12	20	·	·	·
O=C(NCCCNc1ccc([N+](=O)[O-])cc1)C(F)(F)F	5	-7	-2	16	5	3	·	·	·
O=C(CCn1cnc2ccccc21)N/N=C/C=C/c1ccccc1	46*	-23	1	8	6	-4	52*	1	5
O=S(=O)(Cc1nnnn1-c1ccccc1)c1ccc(Cl)cc1	10	26	1	9	8	-2	·	·	·
Cc1ccc(SCC2(O)CCN(S(=O)(=O)c3ccc(Cl)cc3)CC2)cc1	28	-26	1	2	2	-3	·	·	·
COc1ccc(-c2cc(C(=O)N3CCN(C(c4ccccc4)c4ccccc4)CC3)no2)cc1	91*	·	-5	13	0	0	76*	0	9
CCOc1ccc(N2CSC(=S)N(c3ccc(OCC)cc3)C2)cc1	62*	8	-4	8	5	6	17	-1	1
C#CCOCCOCCOCCNc1nc(N2CCN(C(=O)[C@H](C(C)C)n3cc(CCO)nn3)CC2)nc(N2CCN(C(=O)[C@H]([C@@H](C)CC)n3cc(CCC(=O)O)nn3)CC2)n1	-12	-5	·	-3	·	-3	·	·	·
CCNC(=O)NC(=O)C(C)OC(=O)c1oc2ccccc2c1CSC1CCCCC1 (centres undefined)	44*	·	-4	13	6	-3	35	0	2
CCCNC(=O)c1cc(C2CCCN(C(=O)c3ccc(NC(C)=O)cc3)C2)on1 (centres undefined)	-12	29	·	·	·	5	·	·	·
CCOc1ccc(-c2nc(N)nc(C)c2-c2ccc(Cl)cc2)c(O)c1	55*	·	-2	-3	-6	-6	35	0	0

Assay outcomes deposited in PubChem BioAssay by Sanford-Burnham Center for Chemical Genomics.
